In ChEMBL document CHEMBL4673212, “Investigation of synergistic antimicrobial effects of the drug combinations of meropenem and 1,2-benzisoselenazol-3(2H)-one derivatives on carbapenem-resistant Enterobacteriaceae producing NDM-1” (Eur J Med Chem, 2018):
≈ marks a conversion by molar mass, not a printed value.

Columns and labels:
[1] = test system: Klebsiella pneumoniae; experiment: Potentiation of meropenem-induced antibacterial activity against carbapenem-resistant Klebsiella pneumoniae isolate 04 harboring CTX-M-14, VIM-1, TEM-1 and SHV-12 assessed as meropenem MIC by CLSI protocol based assay (Rvb >= 128 ug/ml); assay type: functional
[2] = test system: Enterobacter cloacae; experiment: Growth inhibition of carbapenem-resistant Enterobacter cloacae isolate 07 harboring CTX-M-14, TEM-1 and SHV-12 by CLSI protocol based assay; assay type: functional
[3] = test system: Enterobacter cloacae; experiment: Potentiation of meropenem-induced antibacterial activity against carbapenem-resistant Enterobacter cloacae isolate 27 harboring CTX-M-3, CTX-M-14, TEM-1 and SHV-12 assessed as meropenem MIC by CLSI protocol based assay (reference value: 32 ug/ml); assay type: functional
[4] = test system: Enterobacter cloacae; experiment: Growth inhibition of carbapenem-resistant Enterobacter cloacae isolate 10 harboring CTX-M-14, TEM-1 and SHV-12 by CLSI protocol based assay; assay type: functional
[5] = test system: Klebsiella oxytoca; experiment: Potentiation of meropenem-induced antibacterial activity against carbapenem-resistant Klebsiella oxytoca isolate 16 harboring SHV-12 assessed as meropenem MIC by CLSI protocol based assay (Rvb >= 128 ug/ml); assay type: functional
[6] = test system: Escherichia coli; experiment: Synergistic antibacterial activity against carbapenem-resistant Escherichia coli isolate 33 harboring CTX-M-15 assessed as fractional inhibitory concentration index in presence of meropenem by CLSI protocol based assay; assay type: functional
How it was run: (§1)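 FIC index from MICs of compound alone, meropenem alone, and the 1:1 (mass) compound–meropenem combination, read by eye after overnight incubation in a CLSI-based assay. FIC index = MICcombo/MICcpd + MICcombo/MICMem. FIC index ≤0.5 counted as synergy. At least triplicate assays. Clinical NDM-1 isolates for 17-39; E. coli TG1 carrying the IncX3 blaNDM-1 plasmid for 15.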

[7] = test system: Escherichia coli; experiment: Growth inhibition of carbapenem-resistant Escherichia coli isolate 06 harboring CTX-M-14, CTX-M-3 and SHV-12 by CLSI protocol based assay; assay type: functional
[8] = test system: Enterobacter cloacae; experiment: Growth inhibition of carbapenem-resistant Enterobacter cloacae isolate 08 harboring CTX-M-14, TEM-1 and SHV-12 by CLSI protocol based assay; assay type: functional
[9] = test system: Enterobacter cloacae; experiment: Synergistic antibacterial activity against carbapenem-resistant Enterobacter cloacae isolate 10 harboring CTX-M-14, TEM-1 and SHV-12 assessed as fractional inhibitory concentration index in presence of meropenem by CLSI protocol based assay; assay type: functional; how it was run: as §1
[10] = test system: Enterobacter cloacae; experiment: Synergistic antibacterial activity against carbapenem-resistant Enterobacter cloacae isolate 07 harboring CTX-M-14, TEM-1 and SHV-12 assessed as fractional inhibitory concentration index in presence of meropenem by CLSI protocol based assay; assay type: functional; how it was run: as §1
[11] = test system: Citrobacter freundii; experiment: Synergistic antibacterial activity against carbapenem-resistant Citrobacter freundii isolate 05 harboring SHV-12 assessed as fractional inhibitory concentration index in presence of meropenem by CLSI protocol based assay; assay type: functional; how it was run: as §1
[12] = test system: Enterobacter cloacae; experiment: Synergistic antibacterial activity against carbapenem-resistant Enterobacter cloacae isolate 18 harboring IMP-4 and TEM-1 assessed as fractional inhibitory concentration index in presence of meropenem by CLSI protocol based assay; assay type: functional
[13] = test system: Enterobacter cloacae; experiment: Synergistic antibacterial activity against carbapenem-resistant Enterobacter cloacae isolate 19 harboring CTX-M-14 and KPC-2 assessed as fractional inhibitory concentration index in presence of meropenem by CLSI protocol based assay; assay type: functional
[14] = test system: Enterobacter cloacae; experiment: Growth inhibition of carbapenem-resistant Enterobacter cloacae isolate 27 harboring CTX-M-3, CTX-M-14, TEM-1 and SHV-12 by CLSI protocol based assay; assay type: functional
[15] = test system: Escherichia coli; experiment: Potentiation of meropenem-induced antibacterial activity against carbapenem-resistant Escherichia coli isolate 45 assessed as meropenem MIC by CLSI protocol based assay (Rvb >= 128 ug/ml); assay type: functional
[16] = test system: Citrobacter freundii; experiment: Synergistic antibacterial activity against carbapenem-resistant Citrobacter freundii isolate 35 harboring CTX-M-3, KPC-2 and SHV-12 assessed as fractional inhibitory concentration index in presence of meropenem by CLSI protocol based assay; assay type: functional
[17] = test system: Enterobacter cloacae; experiment: Growth inhibition of carbapenem-resistant Enterobacter cloacae isolate 09 harboring CTX-M-3, CTX-M-14, TEM-1 and SHV-12 by CLSI protocol based assay; assay type: functional
[18] = test system: Enterobacter cloacae; experiment: Synergistic antibacterial activity against carbapenem-resistant Enterobacter cloacae isolate 28 harboring TEM-1 and SHV-12 assessed as fractional inhibitory concentration index in presence of meropenem by CLSI protocol based assay; assay type: functional; how it was run: as §1
[19] = test system: Klebsiella pneumoniae; experiment: Potentiation of meropenem-induced antibacterial activity against carbapenem-resistant Klebsiella pneumoniae isolate 14 harboring CTX-M-14, KPC-2 and SHV-12 assessed as meropenem MIC by CLSI protocol based assay (Rvb >= 128 ug/ml); assay type: functional
[20] = test system: Klebsiella oxytoca; experiment: Growth inhibition of carbapenem-resistant Klebsiella oxytoca isolate 03 harboring SHV-12 by CLSI protocol based assay; assay type: functional
[21] = test system: Citrobacter freundii; experiment: Growth inhibition of carbapenem-resistant Citrobacter freundii isolate 05 harboring SHV-12 by CLSI protocol based assay; assay type: functional
[22] = test system: Citrobacter freundii; experiment: Potentiation of meropenem-induced antibacterial activity against carbapenem-resistant Citrobacter freundii isolate 17 harboring SHV-12 assessed as meropenem MIC by CLSI protocol based assay (reference value: 64 ug/ml); assay type: functional
[23] = test system: Morganella morganii; experiment: Potentiation of meropenem-induced antibacterial activity against carbapenem-resistant Morganella morganii isolate 26 assessed as meropenem MIC by CLSI protocol based assay (reference value: 64 ug/ml); assay type: functional
[24] = Growth inhibition of Escherichia coli TG1 transformed with IncX3 plasmid expressing blaNDM-1 incubated for overnight by CLSI protocol based assay; conditions: 12 h
[25] = test system: Escherichia coli; experiment: Potentiation of meropenem-induced antibacterial activity against Escherichia coli TG1 transformed with IncX3 plasmid expressing blaNDM-1 assessed as bacterial growth inhibition by measuring meropenem MIC incubated for overnight by CLSI protocol based assay; assay type: functional; conditions: time 12 hrs
[26] = test system: Escherichia coli; experiment: Growth inhibition of carbapenem-resistant Escherichia coli isolate 45 by CLSI protocol based assay; assay type: functional
[27] = test system: Klebsiella oxytoca; experiment: Synergistic antibacterial activity against carbapenem-resistant Klebsiella oxytoca isolate 03 harboring SHV-12 assessed as fractional inhibitory concentration index in presence of meropenem by CLSI protocol based assay; assay type: functional; how it was run: as §1
[28] = test system: Escherichia coli; experiment: Potentiation of meropenem-induced antibacterial activity against carbapenem-resistant Escherichia coli isolate 06 harboring CTX-M-14, CTX-M-3 and SHV-12 assessed as meropenem MIC by CLSI protocol based assay (Rvb >= 128 ug/ml); assay type: functional
[29] = test system: Citrobacter freundii; experiment: Growth inhibition of carbapenem-resistant Citrobacter freundii isolate 43 by CLSI protocol based assay; assay type: functional
[30] = test system: Escherichia coli; experiment: Potentiation of meropenem-induced antibacterial activity against carbapenem-resistant Escherichia coli isolate 33 harboring CTX-M-15 assessed as meropenem MIC by CLSI protocol based assay (reference value: 64 ug/ml); assay type: functional
[31] = test system: Escherichia coli; experiment: Synergistic antibacterial activity against Escherichia coli TG1 transformed with IncX3 plasmid expressing blaNDM-1 assessed as fractional inhibitory concentration index in presence of meropenem incubated for overnight by CLSI protocol based assay; assay type: functional; conditions: time 12 hrs; how it was run: as §1
[32] = test system: Enterobacter cloacae; experiment: Growth inhibition of carbapenem-resistant Enterobacter cloacae isolate 19 harboring CTX-M-14 and KPC-2 by CLSI protocol based assay; assay type: functional
[33] = test system: Citrobacter freundii; experiment: Synergistic antibacterial activity against carbapenem-resistant Citrobacter freundii isolate 43 assessed as fractional inhibitory concentration index in presence of meropenem by CLSI protocol based assay; assay type: functional; how it was run: as §1

| Structure (SMILES) | MIC [1] | MIC [2] | MIC [3] | MIC [4] | MIC [5] | fractional inhibitory concentration index (FICI) [6] | MIC [7] | MIC [8] | fractional inhibitory concentration index (FICI) [9] | fractional inhibitory concentration index (FICI) [10] | fractional inhibitory concentration index (FICI) [11] | fractional inhibitory concentration index (FICI) [12] | fractional inhibitory concentration index (FICI) [13] | MIC [14] | MIC [15] | fractional inhibitory concentration index (FICI) [16] | MIC [17] | fractional inhibitory concentration index (FICI) [18] | MIC [19] | MIC [20] | also measured |
| --- | --- | --- | --- | --- | --- | --- | --- | --- | --- | --- | --- | --- | --- | --- | --- | --- | --- | --- | --- | --- | --- |
| CC(C)(C)OC(=O)NCCn1[se]c2ccccc2c1=O | 32 µg/mL | ≥ 128 µg/mL | 4 µg/mL | ≥ 128 µg/mL | 8 µg/mL | 0.19 | ≥ 128 µg/mL | ≥ 128 µg/mL | 0.19 | 0.19 | 0.13 | 0.63 | 0.25 | ≥ 128 µg/mL | 4 µg/mL | 0.13 | ≥ 128 µg/mL | 0.16 | 8 µg/mL | ≥ 128 µg/mL | MIC [21]: ≥ 128 µg/mL; MIC [22]: 4 µg/mL; MIC [23]: 2 µg/mL; MIC [24]: >= 128 ug ml-1; MIC [25]: 2 µg/mL; MIC [26]: ≥ 128 µg/mL; fractional inhibitory concentration index (FICI) [27]: 0.13; MIC [28]: 8 µg/mL; MIC [29]: ≥ 128 µg/mL; MIC [30]: 8 µg/mL; fractional inhibitory concentration index (FICI) [31]: 0.047; MIC [32]: ≥ 128 µg/mL; fractional inhibitory concentration index (FICI) [33]: 0.25 |
| O=c1c2ccccc2[se]n1-c1ccccc1 [EBSELEN] | 64 µg/mL | ≥ 128 µg/mL | 64 µg/mL | ≥ 128 µg/mL | 32 µg/mL | 0.38 | ≥ 128 µg/mL | ≥ 128 µg/mL | 1.5 | 0.38 | 0.25 | 2.5 | 2 | ≥ 128 µg/mL | 16 µg/mL | 0.5 | ≥ 128 µg/mL | 2.5 | ≥ 128 µg/mL | ≥ 128 µg/mL | MIC [21]: ≥ 128 µg/mL; MIC [22]: 16 µg/mL; MIC [23]: 64 µg/mL; MIC [24]: 64 µg/mL (≈ 233 µM); MIC [25]: 16 µg/mL; MIC [26]: ≥ 128 µg/mL; fractional inhibitory concentration index (FICI) [27]: 0.5; MIC [28]: 64 µg/mL; MIC [29]: ≥ 128 µg/mL; MIC [30]: 16 µg/mL; fractional inhibitory concentration index (FICI) [31]: 0.5; MIC [32]: ≥ 128 µg/mL; fractional inhibitory concentration index (FICI) [33]: 0.5 |
